Test results from ChEMBL document CHEMBL4376888, “Discovery of Potent, Selective, and Direct Acid Sphingomyelinase Inhibitors with Antidepressant Activity” (J Med Chem, 2020).
Calls of active or inactive are those of the source. The rule behind the calls is not given here.

Test system: NIH3T3
Assay: Cytotoxicity against mouse NIH/3T3 cells assessed as reduction in cell viability after 24 hrs by MTT assay
Assay type: cell-based
Settings: mouse, nih3t3, 24 h
Method in brief: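 NIH3T3 cells in DMEM with 10 % FBS at 37 °C, 5 % CO₂, grown overnight, then inhibitor added for 24 h; viability read by MTT.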

Row | SMILES | Activity
1 | CN(C)CCC=C1c2ccccc2CCc2ccccc21 [AMITRIPTYLINE] | Non-Toxic

Molecular target: T1, Sphingomyelin phosphodiesterase (Homo sapiens, UniProt P17405)
T1 sequence (P17405 whole entry): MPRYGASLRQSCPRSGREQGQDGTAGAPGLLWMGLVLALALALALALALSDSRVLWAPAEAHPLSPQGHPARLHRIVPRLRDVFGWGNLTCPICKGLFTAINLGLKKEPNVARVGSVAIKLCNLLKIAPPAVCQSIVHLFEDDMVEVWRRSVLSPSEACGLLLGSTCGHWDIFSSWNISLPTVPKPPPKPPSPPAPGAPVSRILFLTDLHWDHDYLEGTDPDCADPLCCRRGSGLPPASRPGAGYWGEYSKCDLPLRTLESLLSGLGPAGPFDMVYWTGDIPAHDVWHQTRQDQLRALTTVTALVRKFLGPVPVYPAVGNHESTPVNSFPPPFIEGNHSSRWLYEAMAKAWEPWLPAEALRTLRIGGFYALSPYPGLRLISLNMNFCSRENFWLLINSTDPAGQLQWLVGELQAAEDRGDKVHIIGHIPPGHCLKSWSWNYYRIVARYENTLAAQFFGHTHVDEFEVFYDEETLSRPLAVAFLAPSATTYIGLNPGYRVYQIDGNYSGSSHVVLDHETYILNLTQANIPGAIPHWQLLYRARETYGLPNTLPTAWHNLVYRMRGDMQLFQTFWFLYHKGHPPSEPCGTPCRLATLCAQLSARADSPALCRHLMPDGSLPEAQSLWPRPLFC
Assay: Inhibition of acid sphingomyelinase (unknown origin)
Settings: not given

Row | SMILES | Ki [µM] | IC50 [µM]
2 | CCCCCCCCCCCCC/C=C/[C@H](O)[C@@H](COP(=O)([O-])OCC[N+](C)(C)C)NC(=S)NC(C)(C)C | 70 | –
3 | CCCCCCCC(N)(P(=O)(O)O)P(=O)(O)O | – | 0.02
4 | CCOc1ccc2oc(-c3cc(Br)cc4c3OCOC4)c(N)c(=O)c2c1 | – | 3.1

Test system: Rattus norvegicus
Assay: Antidepressant activity in Sprague-Dawley rat model of reserpine-induced depression assessed as increase in frequency of upright at 12 mg/kg, ip administered twice daily for 2 weeks measured for 5 mins by open field test
Assay type: functional, organism-based
Settings: not given
Method in brief: (§1)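 Female SD rats (6-8 weeks, 200 g) given reserpine 4 mg/Kg ip daily to induce depression; test agent in 5 % DMSO, 2 % Tween 80, 5 % glucose, ip twice a day for two weeks. Each rat placed in the central square of a 100 cm × 100 cm box (25 squares, walls ~42 cm); centre time, grid crossings, rearing and grooming recorded over 5 min, 7:30–12:00; n = 8.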

Row | SMILES | Activity
5 | CN(C)CCC=C1c2ccccc2CCc2ccccc21 [AMITRIPTYLINE] | Active

Test system: Rattus norvegicus
Assay: Antidepressant activity in Sprague-Dawley rat model of reserpine-induced depression assessed as increase in grooming frequency at 12 mg/kg, ip administered twice daily for 2 weeks measured for 5 mins by open field test
Assay type: functional, organism-based
Settings: not given
Method in brief: as §1

Row | SMILES | Activity
6 | CN(C)CCC=C1c2ccccc2CCc2ccccc21 [AMITRIPTYLINE] | Active

Test system: Rattus norvegicus
Assay: Antidepressant activity in Sprague-Dawley rat model of reserpine-induced depression assessed as increase in time passing the grid at 12 mg/kg, ip administered twice daily for 2 weeks measured for 5 mins by open field test
Assay type: functional, organism-based
Settings: not given
Method in brief: as §1

Row | SMILES | Activity
7 | CN(C)CCC=C1c2ccccc2CCc2ccccc21 [AMITRIPTYLINE] | Active

Test system: Rattus norvegicus
Assay: Reversal of reserpine-induced inhibition of neurogenesis in Sprague-Dawley rat hippocampus at 12 mg/kg, ip administered twice daily for 2 weeks by EDU-incorporation assay
Assay type: functional, organism-based
Settings: not given
Method in brief: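 Reserpine-depressed female SD rats (4 mg/Kg ip daily; drug ip twice daily for two weeks) injected with EdU 8 mg/kg twice in 1 day, killed 96 h later. Frozen brain sections washed with glycine and PBS, Click-iT stained 30 min, Hoechst 33342 30 min; hippocampal proliferation scored by fluorescence microscopy; n = 5.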

Row | SMILES | Activity
8 | CN(C)CCC=C1c2ccccc2CCc2ccccc21 [AMITRIPTYLINE] | Active

Molecular target: T2, Sphingomyelin phosphodiesterase 2 (Homo sapiens) (UniProt O60906)
T2 sequence (whole entry): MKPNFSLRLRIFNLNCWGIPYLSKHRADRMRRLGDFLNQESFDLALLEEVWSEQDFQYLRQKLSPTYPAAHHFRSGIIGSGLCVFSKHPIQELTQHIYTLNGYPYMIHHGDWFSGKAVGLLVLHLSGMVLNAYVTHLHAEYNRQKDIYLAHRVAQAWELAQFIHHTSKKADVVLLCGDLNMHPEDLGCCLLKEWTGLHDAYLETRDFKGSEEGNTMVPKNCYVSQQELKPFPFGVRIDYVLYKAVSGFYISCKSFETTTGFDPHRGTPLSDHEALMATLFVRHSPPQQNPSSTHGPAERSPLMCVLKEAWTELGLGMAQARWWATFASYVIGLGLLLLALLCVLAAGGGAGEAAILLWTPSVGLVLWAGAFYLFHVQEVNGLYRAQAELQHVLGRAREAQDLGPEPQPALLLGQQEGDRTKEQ
Assay: Inhibition of neutral sphingomyelinase (unknown origin) at 100 uM using NBD-sphingomyelin as substrate after 30 mins by fluorescence based assay
Settings: not given
Method in brief: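 Neutral sphingomyelinase assay run as the ASM cell-extract assay (NBD-sphingomyelin, 37 °C, 30 min, chloroform/methanol extraction, TLC, NBD-ceramide fluorescence). Buffer was 200 mM Tris-HCl pH 7.4 with 10 mM MgCl2 and 10 mM dithiothreitol. Tested at 100 μM.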

Row | SMILES | inhibition
9 | COc1ccc(C(=O)NO)cc1OCc1noc(-c2cccc(Cl)c2)n1 | inactive
10 | CCCCCCc1ccc(COc2cccc(C(=O)NO)c2)cc1 | inactive
11 | CCCCCCCCCCOc1cc(C(=O)NO)on1 | inactive
12 | CCCCCCc1ccc(COc2cc(C(=O)NO)ccc2OC)cc1 | inactive
13 | COc1ccc(C(=O)NO)cc1OCc1noc(-c2ccc(Cl)cc2)n1 | inactive
14 | COc1ccc(C(=O)NO)cc1OCc1ccc(-c2ccc(Cl)cc2)cc1 | inactive

Results, then the compound that gave them:

Row | inhibition | SMILES
15 | inactive | COc1ccc(C(=O)NO)cc1OCc1ccc(-c2cccnc2)cc1
16 | inactive | O=C(NO)c1cccc(OCc2ccc(-c3ccccc3)cc2)c1
17 | inactive | O=C(NO)c1cccc(OCc2ccc(-c3noc(CCc4ccccc4)n3)cc2)c1
18 | inactive | O=C(NO)c1cc(OCc2ccc(-c3ccccc3)cc2)no1
19 | inactive | COc1ccc(C(=O)NO)cc1OCc1ccc(-c2ccccc2)cc1

Test system: not listed separately
Assay: Solubility of the compound in physiological saline
Assay type: physicochemical
Settings: buffer

Row | SMILES | solubility
20 | CCCCCCc1ccc(COc2cccc(C(=O)NO)c2)cc1 | Insoluble
21 | CCCCCCc1ccc(COc2cc(C(=O)NO)ccc2OC)cc1 | Insoluble
22 | COc1ccc(C(=O)NO)cc1OCc1ccc(-c2ccc(Cl)cc2)cc1 | Insoluble

Now from value to compound:

Row | solubility | SMILES
23 | Insoluble | O=C(NO)c1cccc(OCc2ccc(-c3ccc(Cl)cc3)cc2)c1
24 | Insoluble | O=C(NO)c1cccc(OCc2ccc(-c3ccccc3)cc2)c1
25 | Insoluble | COc1ccc(C(=O)NO)cc1OCc1ccc(-c2ccccc2)cc1

Molecular target: T1, Sphingomyelin phosphodiesterase
Assay: Inhibition of human Huh7 cell derived acid sphingomyelinase using NBD-sphingomyelin as substrate after 30 mins by fluorescence based assay
Settings: not given
Method in brief: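 Cultured cells were lysed in 25 mM Tris-HCl pH 7.4, 5 mM EDTA, sonicated and cleared at 300 g. 400 μg protein incubated with NBD-sphingomyelin in 100 mM sodium acetate pH 4.7, 1% Triton X-100, 40 mM CaCl2, 100 μM ZnCl2. Inhibitors added in DMSO, 37 °C, 30 min. Stopped with chloroform/methanol 2:1; NBD-ceramide fluorescence after TLC.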

Row | SMILES | IC50 [µM]
26 | COc1ccc(C(=O)NO)cc1OCc1noc(-c2cccc(Cl)c2)n1 | 9.22
27 | COc1ccc(C(=O)NO)cc1OCc1ccc(-c2noc(-c3ccc(Br)cc3)n2)cc1 | > 100
28 | COc1ccc(-c2nc(COc3cc(C(=O)NO)ccc3OC)no2)cc1OC | 13.8
29 | CCCCCCCCCCOc1cc(C(=O)NO)on1 | 0.36
30 | O=C(NO)c1cccc(OCc2ccc(-c3noc(-c4cccc(F)c4)n3)cc2)c1 | > 100
31 | COc1c(O)cc2oc3cc(O)c(CC=C(C)C)c(O)c3c(=O)c2c1CC=C(C)C [MANGOSTIN] | 14.1
32 | CCc1nc(-c2ccc(COc3cccc(C(=O)NO)c3)cc2)no1 | 34.7
33 | COc1ccc(C(=O)NO)cc1OCc1noc(-c2ccc(Cl)cc2)n1 | 21.6
34 | O=C(NO)c1cccc(OCc2ccc(-c3noc(-c4ccc(Br)cc4)n3)cc2)c1 | > 100
35 | COc1ccc(C(=O)NO)cc1OCc1ccc(-c2ccc(Cl)cc2)cc1 | 0.34

Second part, the compound after the results:

Row | IC50 [µM] | SMILES
36 | 7.83 | O=C(NO)c1cccc(OCc2ccc(-c3noc(Cc4ccccc4)n3)cc2)c1
37 | 4.97 | COc1ccc(C(=O)NO)cc1OCc1ccc(-c2cccnc2)cc1
38 | 8.96 | O=C(NO)c1cccc(OCc2ccc(-c3ccc(Cl)cc3)cc2)c1
39 | 19.6 | O=C(NO)c1cccc(OCc2ccc(-c3ccccc3)cc2)c1
40 | 52.3 | O=C(NO)c1cccc(OCc2ccc(-c3cccnc3)cc2)c1
41 | 1.73 | O=C(NO)c1cccc(OCc2ccc(-c3noc(CCc4ccccc4)n3)cc2)c1
42 | 0.88 | O=C(NO)c1cc(OCc2ccc(-c3ccccc3)cc2)no1
43 | > 100 | O=C(NO)c1cccc(OCc2ccc(-c3noc(-c4ccccc4)n3)cc2)c1

Test system: Rattus norvegicus
Assay: Antidepressant activity in Sprague-Dawley rat model of reserpine-induced depression assessed as reduction in total time spent in center at 12 mg/kg, ip administered twice daily for 2 weeks measured for 5 mins by open field test
Assay type: functional, organism-based
Settings: not given
Method in brief: as §1

Row | SMILES | Activity
44 | CN(C)CCC=C1c2ccccc2CCc2ccccc21 [AMITRIPTYLINE] | Active

Molecular target: T1, Sphingomyelin phosphodiesterase
Assay: Inhibition of recombinant human acid sphingomyelinase (His62 to Pro628 residues) using NBD-sphingomyelin as substrate after 30 mins by fluorescence based assay
Settings: not given
Method in brief: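 Buffer 100 mM sodium acetate pH 4.7, 1% Triton X-100, 40 mM CaCl2, 100 μM ZnCl2. Inhibitors in DMSO at various concentrations, 37 °C, 30 min. NBD-ceramide fluorescence after chloroform/methanol extraction and TLC.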

Row | SMILES | IC50 [µM]
45 | CCCCCCCCCCOc1cc(C(=O)NO)on1 | 2.2
46 | CCCCCCCCCCOc1cc(C(=O)NO)ccc1OC | 0.89
47 | COc1ccc(C(=O)NO)cc1OCc1ccc(-c2ccc(Cl)cc2)cc1 | 8.07

Second part, the compound after the results:

Row | IC50 [µM] | SMILES
48 | 4.93 | O=C(NO)c1cccc(OCc2ccc(-c3noc(Cc4ccccc4)n3)cc2)c1
49 | 3.83 | COc1ccc(C(=O)NO)cc1OCc1ccc(-c2cccnc2)cc1
50 | 0.36 | O=C(NO)c1cccc(OCc2ccc(-c3ccc(Cl)cc3)cc2)c1
51 | 4.25 | O=C(NO)c1cccc(OCc2ccc(-c3noc(CCc4ccccc4)n3)cc2)c1
52 | 4.09 | O=C(NO)c1cc(OCc2ccc(-c3ccccc3)cc2)no1
